One data set has as its target T1, Lysyl oxidase homolog 2 (Homo sapiens, UniProt Q9Y4K0).
T1 sequence (Q9Y4K0 whole entry): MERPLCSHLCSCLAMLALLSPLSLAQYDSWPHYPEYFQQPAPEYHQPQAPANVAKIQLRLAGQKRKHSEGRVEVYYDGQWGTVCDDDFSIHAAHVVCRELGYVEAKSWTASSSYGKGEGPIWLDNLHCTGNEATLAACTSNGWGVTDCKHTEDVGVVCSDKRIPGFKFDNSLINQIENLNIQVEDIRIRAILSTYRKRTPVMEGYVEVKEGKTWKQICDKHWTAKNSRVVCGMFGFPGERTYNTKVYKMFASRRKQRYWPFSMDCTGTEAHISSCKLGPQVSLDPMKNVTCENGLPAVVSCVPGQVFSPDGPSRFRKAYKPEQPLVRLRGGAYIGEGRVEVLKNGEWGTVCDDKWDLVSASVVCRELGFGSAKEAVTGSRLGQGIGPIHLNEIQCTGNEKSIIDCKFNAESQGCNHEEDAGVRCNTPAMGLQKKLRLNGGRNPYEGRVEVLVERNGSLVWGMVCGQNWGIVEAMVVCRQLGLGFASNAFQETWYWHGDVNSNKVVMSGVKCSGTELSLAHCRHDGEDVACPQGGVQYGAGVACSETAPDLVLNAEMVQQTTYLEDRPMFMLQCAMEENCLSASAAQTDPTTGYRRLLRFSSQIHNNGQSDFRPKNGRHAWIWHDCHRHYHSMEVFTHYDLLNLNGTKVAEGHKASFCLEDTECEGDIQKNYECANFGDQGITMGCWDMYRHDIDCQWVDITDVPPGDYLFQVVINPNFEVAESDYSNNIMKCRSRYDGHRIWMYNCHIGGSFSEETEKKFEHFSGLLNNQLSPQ
Description: Inhibition of recombinant human C-terminal His-tagged […] (1-774 residues) expressed in mouse myeloma cells using putrescine as substrate preincubated with enzyme for 30 mins followed by substrate addition and measured every 2.5 mins for 30 mins by Amplex-Red oxidation assay. Put shortly: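 LOXL2 enzyme preincubated with compound for 30 min at 37 °C, then Amplex Red (120 µM) / HRP (1.5 U/mL) mix containing 5 mM putrescine added. Buffer: 1.2 M urea, 50 mM sodium borate, pH 8.2. H2O2 fluorescence (ex 565/em 590) read every 2.5 min for 30 min at 37 °C; BAPN 100 µM as positive control; n≥2.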

A further data set deals with T2, Protein-lysine 6-oxidase (Bos taurus, UniProt P33072).
T2 sequence (P33072 whole entry): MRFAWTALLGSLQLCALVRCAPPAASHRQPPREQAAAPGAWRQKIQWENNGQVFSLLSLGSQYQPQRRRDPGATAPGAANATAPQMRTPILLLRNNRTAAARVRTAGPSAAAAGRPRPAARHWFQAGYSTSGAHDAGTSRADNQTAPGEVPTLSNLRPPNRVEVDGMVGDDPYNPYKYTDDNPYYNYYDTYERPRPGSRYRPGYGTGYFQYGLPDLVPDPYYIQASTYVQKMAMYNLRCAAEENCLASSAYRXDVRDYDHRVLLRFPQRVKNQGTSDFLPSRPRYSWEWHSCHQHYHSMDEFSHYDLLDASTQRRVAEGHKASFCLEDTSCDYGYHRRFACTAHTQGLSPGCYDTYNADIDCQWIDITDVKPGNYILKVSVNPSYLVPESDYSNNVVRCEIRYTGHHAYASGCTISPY
The data set is described as follows: Inhibition of LOX in bovine aorta using putrescine as substrate preincubated with enzyme for 30 mins followed by substrate addition and measured every 2.5 mins for 30 mins by Amplex-Red oxidation assay. The data set is classed as tissue-based. The method, boiled down: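 LOX extracted from calf aorta after PBS washing with 4 M urea/50 mM borate pH 8.2, concentrated on 10 kDa filters into 1.2 M urea/borate with protease inhibitors. Preincubated 30 min at 37 °C with compound, then Amplex Red/HRP with 10 mM putrescine; fluorescence read every 2.5 min for 30 min.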

Data set [1] has as its target T3, Amine oxidase [copper-containing] 3 (Homo sapiens, UniProt Q16853).
T3 sequence (Q16853 whole entry): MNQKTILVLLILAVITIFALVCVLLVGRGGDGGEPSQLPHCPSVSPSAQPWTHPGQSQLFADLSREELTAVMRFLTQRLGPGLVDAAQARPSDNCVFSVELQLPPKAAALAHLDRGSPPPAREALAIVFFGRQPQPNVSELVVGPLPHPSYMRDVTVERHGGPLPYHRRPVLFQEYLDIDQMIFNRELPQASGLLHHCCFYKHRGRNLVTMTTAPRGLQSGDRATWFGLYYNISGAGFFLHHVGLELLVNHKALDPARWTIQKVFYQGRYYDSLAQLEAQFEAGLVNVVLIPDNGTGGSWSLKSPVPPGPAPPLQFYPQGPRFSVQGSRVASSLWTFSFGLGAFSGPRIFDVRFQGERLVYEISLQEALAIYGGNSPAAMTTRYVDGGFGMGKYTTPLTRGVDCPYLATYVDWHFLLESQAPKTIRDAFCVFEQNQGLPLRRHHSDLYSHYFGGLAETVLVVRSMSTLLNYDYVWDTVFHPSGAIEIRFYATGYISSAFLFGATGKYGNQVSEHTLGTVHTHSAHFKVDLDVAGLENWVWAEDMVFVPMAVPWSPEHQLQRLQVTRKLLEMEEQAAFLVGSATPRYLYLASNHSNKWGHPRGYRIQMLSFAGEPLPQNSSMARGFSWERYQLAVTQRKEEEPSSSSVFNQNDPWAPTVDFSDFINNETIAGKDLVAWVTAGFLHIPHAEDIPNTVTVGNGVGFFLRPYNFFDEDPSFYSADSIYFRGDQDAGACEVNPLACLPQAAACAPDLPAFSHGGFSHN
The data set is described as follows: Substrate activity at recombinant human SSAO assessed as compound oxidation by measuring oxidative turnover at 30 uM measured for 40 mins by horseradish peroxidase-coupled amplex red reagent-based fluorometric assay relative to DMSO. In kind it is ADME. Put shortly: (§1)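 Compound oxidation measured without substrate by peroxidase-coupled fluorometric read-out of resorufin formation over 40 min at 37 °C in HEPES buffer. Amplex Red 20 µM, HRP 4 U/ml, test compound at final 30 µM. Enzyme source was human recombinant SSAO or AOC4 from diluted dog serum. Benzylamine at 600 µM served as positive control. Signal is expressed relative to DMSO-only background, so a value near 1 means no turnover.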

Data set [2] in a line: Substrate activity at AOC4 in dog serum assessed as compound oxidation by measuring oxidative turnover at 30 uM measured for 40 mins by horseradish peroxidase-coupled amplex red reagent-based fluorometric assay relative to DMSO. The data set is classed as ADME, cell-free, Canis lupus familiaris. Put shortly:
as §1

Each structure is given as a SMILES string.

This is an account of results in ChEMBL document CHEMBL4321820, “Identification and Optimization of Mechanism-Based Fluoroallylamine Inhibitors of Lysyl Oxidase-like 2/3” (J Med Chem, 2019).

Take `Cc1c(-c2cccc(S(=O)(=O)N(C)C)c2)c2cc(C(=O)O)ccc2n1C/C(F)=C/CN.Cl`: the figures for the IC50 on Lysyl oxidase homolog 2 (read-out: IC50) and at Protein-lysine 6-oxidase (read-out: IC50) were 5 nM and 1780 nM, respectively. The “fold change (FC)” value in data set [1] and in data set [2] was 1 each time.

As for `CCOC(=O)c1ccc2c(c1)c(-c1cccc(S(=O)(=O)N(C)C)c1)c(C)n2C/C(F)=C/CN.Cl`, the IC50 at Lysyl oxidase homolog 2 (read-out: pIC50 (converted)) is 79.4 nM; at Protein-lysine 6-oxidase (read-out: pIC50 (converted)), 6310 nM. The “fold change (FC)” value is recorded as 2.4 in data set [1] and 1 in data set [2].

As to `Cc1c(-c2cccc(S(=O)(=O)N(C)C)c2)c2ccccc2n1C/C(F)=C/CN.Cl`, the IC50 is 100 nM at Lysyl oxidase homolog 2 (read-out: pIC50 (converted)) and 2000 nM on Protein-lysine 6-oxidase (read-out: pIC50 (converted)). Further, the “fold change (FC)” value in data set [1] was 1.4; in data set [2], above 4.
